Screening data (PubChem BioAssay)
Only some compounds are listed: those with a hit (about 3.1% of all), similar ones and a draw of the others.
OX1R antag-1: OX1R (HCRTR1) antagonists, primary screen, fluorescence, CHO/OX1R cells, Fluo-8 calcium, orexin A; Orexin/Hypocretin receptor type 1 (Homo sapiens), O43613; Fluo-8 calcium fluorescence; inhibition, % at 5 µM; hit rate 0.43% among 330,000;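 active means inhibition above its plate's threshold, mean inhibition of all tested compounds on the plate plus 3 SD, cut at about 37% in these data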;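 further: 0% = orexin A challenge wells and 100% = SB-334867-A antagonist wells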
GPR7 antag: GPR7 receptor antagonists, primary screen, cell-based, fluorescence, single concentration; Neuropeptides B/W receptor type 1 (Homo sapiens), P48145; GPR7-expressing cells, fluorescence antagonist assay; inhibition, % at 4.4 µM; hit rate 1.1% among 290,000; AID 1861, 2009; in the data active means inhibition above about 16%, passing the limit was not always enough;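 further: cells stimulated with the agonist NPW; 0% = agonist with vehicle and 100% = vehicle without agonist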
Target sequence (P48145 whole entry, looked up): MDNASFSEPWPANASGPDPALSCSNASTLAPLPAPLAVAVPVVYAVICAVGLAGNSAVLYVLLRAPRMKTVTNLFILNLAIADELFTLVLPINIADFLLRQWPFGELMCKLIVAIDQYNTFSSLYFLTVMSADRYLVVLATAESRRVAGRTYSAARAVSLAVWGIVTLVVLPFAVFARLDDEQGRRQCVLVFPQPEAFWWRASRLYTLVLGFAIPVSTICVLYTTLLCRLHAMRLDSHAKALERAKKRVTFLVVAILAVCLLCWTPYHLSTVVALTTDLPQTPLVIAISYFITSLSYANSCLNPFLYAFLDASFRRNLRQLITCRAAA
OX1R antag-2: antagonists of human orexin 1 receptor (OX1R); Orexin/Hypocretin receptor type 1 (Homo sapiens), O43613; OX1R-expressing cells, FRET antagonist read-out; inhibition, % at 6.6 µM; hit rate 1.8% among 330,000; AID 485270, 2010; in the data active means inhibition mostly above about 38%, no sharp cut-off; inactive means mostly below about 40%;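 further: 0% = agonist challenge alone and 100% = reference antagonist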
GalR3 antag: GalR3 antagonists in HEK293 cells, primary screen, cell-based, fluorescence readout | inhibition, % at 3 µM | AID 651719, 2012 | Galanin receptor type 3 (Homo sapiens), O60755 | hit rate 0.44% among 360,000 | HEK293 GalR3-CNG cAMP membrane potential fluorescence; galR3 body fused to GalR1 C-terminus;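 active means inhibition above the screen-wide average plus 3 SD, cut at about 13% in these data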;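 further: forskolin and galanin both at EC90 stimulate the cells; cAMP rise reported by CNG channel membrane potential dye signal; 0% = forskolin plus galanin with DMSO and 100% = forskolin alone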
Target sequence (O60755 1-299 limits assumed): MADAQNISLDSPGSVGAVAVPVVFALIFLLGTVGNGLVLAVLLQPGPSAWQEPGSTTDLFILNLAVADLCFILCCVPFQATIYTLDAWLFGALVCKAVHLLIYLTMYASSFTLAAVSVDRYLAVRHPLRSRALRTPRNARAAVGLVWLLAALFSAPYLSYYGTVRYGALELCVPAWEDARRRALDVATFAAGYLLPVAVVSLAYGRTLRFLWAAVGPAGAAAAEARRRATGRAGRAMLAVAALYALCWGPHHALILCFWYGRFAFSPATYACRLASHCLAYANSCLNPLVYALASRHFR
CHO parental Ca: ATP-evoked calcium signal inhibitors, parental CHO, primary screen, counter-screen for OX1R antagonist project, cell-based, fluorescence, Fluo-8 calcium dye. parental CHO-K1, ATP-induced calcium, Fluo-8 fluorescence. inhibition, % at 5.6 µM. hit rate 0.63% among 330,000. AID 463079, 2010;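 active means inhibition above that plate's mean sample inhibition plus 3 SD, cut at about 26% in these data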;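 further: 0% = ATP-challenged DMSO wells and 100% = DMSO wells without ATP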
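Material: Parental CHO cells | Reagent: ATP | Compound dosing: Single nominal dose of 5.6 µM per compound | Detection: Intracellular calcium via Fluo-8 no-wash fluorescent dye | Read-out: % inhibition of ATP-induced calcium mobilization | Benchmarks: Low control ATP plus DMSO, high control DMSO only | Replicates: Singlicate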
GalR3 conf: GalR3 antagonist hit confirmation, cell-based, fluorescence, triplicate; shares compounds with GalR3 antag; HEK293 GalR3 CNG cAMP biosensor, membrane potential fluorescence; galR3 fused to GalR1 carboxy tail; challenged with forskolin and galanin at EC90; inhibition, % at 3 µM; hit rate 59% among 1,600;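 active means inhibition above the primary screen's cutoff, the mean inhibition of all screened compounds plus 3 SD, cut at about 13% in these data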;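 further: 0% = forskolin plus galanin and 100% = forskolin alone with DMSO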
HEK-CNG parental: nonspecific cAMP agonists in parental HEK-CNG cells, counter-screen for GalR3 antagonist project, cell-based, fluorescence, high throughput; shares compounds with GalR3 antag; hit rate 10% among 1,600; AID 652268, 2013; HEK293-CNG parental cells, cAMP membrane potential fluorescence; normalised: DMSO wells 0%, forskolin wells 100%; activation, % at 3 µM; in the data active means activation above about 1.3%
Numbers without * were called inactive.

For O=C(O)C1CCN(S(=O)(=O)c2cccc3nonc23)CC1 the results were OX1R antag-1 -6, GPR7 antag -6, OX1R antag-2 28, GalR3 antag -8 and CHO parental Ca -6.
`CC(=O)Nc1ccc(S(=O)(=O)NCCC(=O)OCc2csc(CC(=O)Nc3ccccc3C)n2)cc1` gave OX1R antag-1 -16, OX1R antag-2 25, GalR3 antag -5 and CHO parental Ca -13.
`O=C(c1cc(COc2ccc3ncccc3c2)on1)N1CCCC1` gave OX1R antag-1 2, GPR7 antag 6, OX1R antag-2 29, GalR3 antag 101*, CHO parental Ca 20, GalR3 conf 30* and HEK-CNG parental 0.
For NC(=O)c1sc(=S)n2c1[nH]c(=O)c1sccc12 the results were OX1R antag-1 0, GPR7 antag -17, OX1R antag-2 -2, GalR3 antag 67*, CHO parental Ca 7, GalR3 conf -3 and HEK-CNG parental 1.
`C=CCn1c(SCC(=O)NCc2ccco2)nc2sc3c(c2c1=O)CCCC3` gave OX1R antag-1 -28, GPR7 antag 15, OX1R antag-2 19, GalR3 antag 2 and CHO parental Ca -17.
For COc1ccccc1-c1sc2ccccc2c1-c1ccccc1OC the results were OX1R antag-1 -60, OX1R antag-2 1, GalR3 antag -4 and CHO parental Ca -33.
`O=c1cc(CSc2nnc(-c3cccs3)n2Cc2ccccc2)nc2sc3ccccc3n12` gave OX1R antag-1 5, GPR7 antag 30*, OX1R antag-2 54, GalR3 antag 74*, CHO parental Ca 52*, GalR3 conf 108* and HEK-CNG parental 0.
Screening Cc1cc(C)c2nc(N3C(=O)C(O)=C(C(=O)c4ccco4)C3c3cccc(O)c3)sc2c1 (stereo unspecified) returned OX1R antag-1 4, OX1R antag-2 0, GalR3 antag 14*, CHO parental Ca -6, GalR3 conf 9 and HEK-CNG parental 0.
Screening Nc1cc(S(=O)(=O)C(F)(F)F)ccc1C(=O)O returned OX1R antag-1 1, GPR7 antag -13, OX1R antag-2 7, GalR3 antag 1 and CHO parental Ca 1.
Screening O=C(O)CCCCCCCCCCP(=O)(c1ccccc1)c1ccccc1 returned OX1R antag-1 -13, GPR7 antag -16, OX1R antag-2 15, GalR3 antag 13*, CHO parental Ca -10, GalR3 conf -2 and HEK-CNG parental 0.
For CCOC(=O)c1sc2ncnc(N3CCN(C(=O)OCC)CC3)c2c1C the results were OX1R antag-1 -10, GPR7 antag -8, OX1R antag-2 14, GalR3 antag 15*, CHO parental Ca -7, GalR3 conf 21* and HEK-CNG parental 0.
`Cc1ccccc1NC(=O)c1cccc(NC(=O)c2ccccc2C(=O)O)c1` gave OX1R antag-1 -7, OX1R antag-2 4, GalR3 antag -4 and CHO parental Ca 14.
For COc1cc(CC2COC(=O)C2Cc2ccc(O)c(OC)c2)ccc1O (stereo unspecified) the results were GalR3 antag -4.
Screening COc1ccc(N2CCN(c3oc(COc4ccccc4Cl)nc3C#N)CC2)cc1 returned OX1R antag-1 -17, GPR7 antag 16, OX1R antag-2 11, GalR3 antag -3 and CHO parental Ca -6.
COc1cc([N+](=O)[O-])c(N2CCOCC2)c([N+](=O)[O-])c1OC was read as OX1R antag-1 -13, GPR7 antag -2, OX1R antag-2 22, GalR3 antag 5 and CHO parental Ca -21.
`CC(=O)Nc1c(C#N)c(-c2ccccc2)c(C#N)c(=O)n1-c1ccc(C)cc1` gave GalR3 antag 2.
For COc1ccc(OC)c(NC(=O)c2cc3c(Cl)nc4ccccc4c3s2)c1 the results were OX1R antag-1 -20, GPR7 antag -11, OX1R antag-2 24, GalR3 antag -10 and CHO parental Ca -21.
CCCc1cc(=O)[nH]c(SCC(=O)c2c(C)[nH]c3ccccc23)n1 was read as OX1R antag-1 -6, GPR7 antag -7, OX1R antag-2 13, GalR3 antag 17*, CHO parental Ca -15, GalR3 conf 4 and HEK-CNG parental 1.7*.
Screening COC(=O)C1=C(C)NC2=C(C(=O)CCC2)C1c1cn(Cc2ccc(Cl)cc2Cl)nc1-c1ccccc1 (stereo unspecified) returned OX1R antag-1 13, GPR7 antag -16, OX1R antag-2 66, GalR3 antag 37*, CHO parental Ca -16, GalR3 conf 50* and HEK-CNG parental 0.
Screening CCOC(=O)c1ccc(NC(=O)c2ccc(CN3CCOCC3)cc2)cc1 returned OX1R antag-1 -16, GPR7 antag 5, OX1R antag-2 28, GalR3 antag 94*, CHO parental Ca -1, GalR3 conf 110* and HEK-CNG parental 0.
For Cc1c(C(=O)N2CCc3ccccc32)cnn1C the results were OX1R antag-1 -1, GPR7 antag -10, OX1R antag-2 11, CHO parental Ca -18, GalR3 conf 6 and HEK-CNG parental 0.
Screening COc1ccc(CCNC(=O)c2cc3c(=O)n4cccc(C)c4nc3n(CC3CCCO3)c2=N)cc1 (stereo unspecified) returned OX1R antag-1 -25, GPR7 antag 0, OX1R antag-2 29, GalR3 antag -8 and CHO parental Ca -9.
Screening CC(=O)c1c(C)[nH]c(C(=O)OCCCCN2C(=O)c3ccccc3C2=O)c1C returned OX1R antag-1 63*, GPR7 antag 10, OX1R antag-2 45*, GalR3 antag 20*, CHO parental Ca 75*, GalR3 conf 60* and HEK-CNG parental 0.
For C=CC(=O)NC1CCCCN(CCC)C1=O (stereo unspecified) the results were GalR3 antag 0.
